Measurements as given in ChEMBL document CHEMBL1154396, “1-(5-Carboxyindol-1-yl)propan-2-ones as inhibitors of human cytosolic phospholipase A2alpha: synthesis and properties of bioisosteric benzimidazole, benzotriazole and indazole analogues” (Bioorg Med Chem Lett, 2009).
Values after ≈ are worked out from the molar mass of the structure shown. Blank lines part the entries; values can stand above or below the compound they belong to.

Legend:
Liver microsomes = test: Metabolic stability in rat liver microsomes; format: ADME, Microsome
Method in brief: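 Rat liver microsomes incubated aerobically with test compound, with and without NADPH, stopped after 30 min. Parent remaining in the NADPH incubation quantified by reversed-phase HPLC with UV detection against the NADPH-free reference incubation and given as percent remaining. Main metabolite structure confirmed by LC/MS. Mean of at least two independent determinations.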

[1] = Thermodynamic solubility in sodium phosphate buffer at pH 7.4; format: physicochemical
Method in brief: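 Thermodynamic method: solid compound suspended in sodium phosphate buffer pH 7.4, sonicated 10 min, then shaken 20 h at room temperature. Undissolved material removed by centrifugation, and dissolved concentration in the aqueous phase measured by HPLC.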

[2] = target: T1, Cytosolic phospholipase A2 (Homo sapiens, UniProt P47712); test: Inhibition of cPLA2 in human platelets assessed as arachidonic acid release
T1 sequence (P47712 whole entry): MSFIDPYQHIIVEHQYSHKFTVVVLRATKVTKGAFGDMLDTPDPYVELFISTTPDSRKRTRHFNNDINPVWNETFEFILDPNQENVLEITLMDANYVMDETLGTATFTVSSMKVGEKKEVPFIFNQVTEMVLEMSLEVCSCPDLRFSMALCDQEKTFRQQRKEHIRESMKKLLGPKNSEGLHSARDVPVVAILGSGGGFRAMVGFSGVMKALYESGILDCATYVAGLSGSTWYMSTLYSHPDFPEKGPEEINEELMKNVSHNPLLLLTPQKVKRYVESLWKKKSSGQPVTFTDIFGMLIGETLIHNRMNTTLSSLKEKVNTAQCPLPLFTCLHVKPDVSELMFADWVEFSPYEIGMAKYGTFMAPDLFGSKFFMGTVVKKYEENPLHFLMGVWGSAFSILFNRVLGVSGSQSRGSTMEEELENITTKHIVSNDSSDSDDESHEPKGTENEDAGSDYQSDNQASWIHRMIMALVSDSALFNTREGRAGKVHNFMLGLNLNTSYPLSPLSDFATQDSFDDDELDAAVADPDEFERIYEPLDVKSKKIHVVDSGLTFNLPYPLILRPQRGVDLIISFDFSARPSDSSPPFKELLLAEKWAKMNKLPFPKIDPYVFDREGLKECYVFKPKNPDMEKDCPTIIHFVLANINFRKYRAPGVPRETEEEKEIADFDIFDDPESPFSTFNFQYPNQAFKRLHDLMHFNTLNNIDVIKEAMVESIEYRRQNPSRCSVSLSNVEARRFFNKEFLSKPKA
Method in brief: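 cPLA2α purified from human platelets; substrate covesicles of 1-stearoyl-2-arachidonoyl-sn-glycero-3-phosphocholine (SAPC) with 1,2-dioleoyl-sn-glycerol (DOG). Arachidonic acid released from SAPC after 60 min incubation quantified by reversed-phase HPLC, UV 200 nm; inhibition from release with vs without compound. IC50 values are means of at least two independent determinations.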

Stability (Liver microsomes): 39%
solubility thermodynamic [1]: < 1 µg/mL
Compound: CCCCCCCCc1ccc(OCC(=O)Cn2ccc3ccc(C(=O)O)cc32)cc1

Compound: CCCCCCCCc1ccc(OCC(=O)Cn2ncc3ccc(C(=O)O)cc32)cc1
Stability (Liver microsomes): 36%
solubility thermodynamic [1]: 5 µg/mL (≈ 11.8 µM)
IC50 [2]: 26 nM

Compound: CCCCCCCCc1ccc(OCC(=O)Cn2cnc3cc(C(=O)O)ccc32)cc1
Stability (Liver microsomes): 49%
solubility thermodynamic [1]: 22 µg/mL (≈ 52.1 µM)
IC50 [2]: 150 nM

Compound: CCCCCCCCc1ccc(OCC(=O)Cn2ncc3cc(C(=O)O)ccc32)cc1
Stability (Liver microsomes): 64%
solubility thermodynamic [1]: < 1 µg/mL
IC50 [2]: 5 nM

Compound: CCCCCCCCc1ccc(OCC(=O)Cn2nnc3cc(C(=O)O)ccc32)cc1
Stability (Liver microsomes): 43%
solubility thermodynamic [1]: < 1 µg/mL
IC50 [2]: 26 nM

Compound: CCCCCCCCc1ccc(OCC(=O)Cn2nnc3ccc(C(=O)O)cc32)cc1
Stability (Liver microsomes): 44%
solubility thermodynamic [1]: 2 µg/mL (≈ 4.72 µM)
IC50 [2]: 16 nM

Compound: CCCCCCCCc1ccc(OCC(=O)Cn2cnc3ccc(C(=O)O)cc32)cc1
Stability (Liver microsomes): 40%
solubility thermodynamic [1]: 7 µg/mL (≈ 16.6 µM)
IC50 [2]: 85 nM
